{"source": "ChEMBL document CHEMBL2331151", "about": "(Bioorg Med Chem, 2013)", "key": {"[1]": {"assay": "AUC (0 to 24 hrs) in Sprague-Dawley rat at 5 mg/kg, po", "assay_type": "ADME, organism-based", "parameters": "time < 24 hr, dose 5 mg/kg, route oral", "conditions": "plasma; call rule not given here", "method_in_brief": "(§1)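 Compound given as a suspension by oral gavage to Sprague–Dawley rats as a single dose (5 mg/kg in the single-dose comparison; doses from 0.1–100 mg/kg in the dose-dependence study).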"}, "Liver microsomes": {"system": "Liver microsomes", "assay": "Drug metabolism in rat liver microsomes in presence of S9 fractions", "assay_type": "ADME, Microsome", "method_in_brief": "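Compound incubated with the S-9 fraction of rat liver microsomes to measure in vitro clearance. Primary metabolites formed during the incubation were identified.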"}, "[2]": {"assay": "Half life in Sprague-Dawley rat at 5 mg/kg", "assay_type": "ADME, organism-based", "parameters": "dose 5 mg/kg", "conditions": "in vivo"}, "[3]": {"assay": "Oral bioavailability in Sprague-Dawley rat at 5 mg/kg", "assay_type": "ADME, organism-based", "conditions": "in vivo"}, "[4]": {"assay": "Cmax in Sprague-Dawley rat at 5 mg/kg, po", "assay_type": "ADME, organism-based", "parameters": "dose 5 mg/kg, route oral", "conditions": "in vivo", "method_in_brief": "as §1"}, "[5]": {"assay": "Cmax in Sprague-Dawley rat at 0.3 mg/kg, po", "assay_type": "ADME, organism-based", "parameters": "dose 0.3 mg/kg, route oral", "conditions": "in vivo", "method_in_brief": "as §1"}, "[6]": {"assay": "AUC (0 to 24 hrs) in Sprague-Dawley rat at 2 mg/kg, po", "assay_type": "ADME, organism-based", "parameters": "time < 24 hr, dose 2 mg/kg, route oral", "conditions": "plasma", "method_in_brief": "as §1"}, "[7]": {"assay": "AUC (0 to 24 hrs) in Sprague-Dawley rat at 0.3 mg/kg, po", "assay_type": "ADME, organism-based", "parameters": "time < 24 hr, dose 0.3 mg/kg, route oral", "conditions": "plasma", "method_in_brief": "as §1"}, "[8]": {"assay": "AUC (0 to 24 hrs) in Sprague-Dawley rat at 0.1 mg/kg, po", "assay_type": "ADME, organism-based", "parameters": "time < 24 hr, dose 0.1 mg/kg, route oral", "conditions": "plasma", "method_in_brief": "as §1"}, "[9]": {"assay": "AUC (0 to 24 hrs) in Sprague-Dawley rat at 30 mg/kg, po", "assay_type": "ADME, organism-based", "parameters": "time < 24 hr, dose 30 mg/kg, route oral", "conditions": "plasma", "method_in_brief": "as §1"}, "[10]": {"assay": "Cmax in Sprague-Dawley rat at 0.1 mg/kg, po", "assay_type": "ADME, organism-based", "parameters": "dose 0.1 mg/kg, route oral", "conditions": "in vivo", "method_in_brief": "as §1"}, "[11]": {"assay": "AUC (0 to 24 hrs) in Sprague-Dawley rat at 1 mg/kg, po", "assay_type": "ADME, organism-based", "parameters": "time < 24 hr, dose 1 mg/kg, route oral", "conditions": "plasma", "method_in_brief": "as §1"}, "[12]": {"assay": "Cmax in Sprague-Dawley rat at 1 mg/kg, po", "assay_type": "ADME, organism-based", "parameters": "dose 1 mg/kg, route oral", "conditions": "in vivo", "method_in_brief": "as §1"}, "[13]": {"assay": "Cmax in Sprague-Dawley rat at 2 mg/kg, po", "assay_type": "ADME, organism-based", "parameters": "dose 2 mg/kg, route oral", "conditions": "in vivo", "method_in_brief": "as §1"}, "[14]": {"assay": "Cmax in Sprague-Dawley rat at 100 mg/kg, po", "assay_type": "ADME, organism-based", "parameters": "dose 100 mg/kg, route oral", "conditions": "in vivo", "method_in_brief": "as §1"}, "[15]": {"assay": "AUC (0 to 24 hrs) in Sprague-Dawley rat at 100 mg/kg, po", "assay_type": "ADME, organism-based", "parameters": "time < 24 hr, dose 100 mg/kg, route oral", "conditions": "plasma", "method_in_brief": "as §1"}, "[16]": {"assay": "Cmax in Sprague-Dawley rat at 30 mg/kg, po", "assay_type": "ADME, organism-based", "parameters": "dose 30 mg/kg, route oral", "conditions": "in vivo", "method_in_brief": "as §1"}}, "data": [{"smiles": "O=S(=O)(Nc1cc(Cl)c(Oc2cncc(Cl)c2)c(Cl)c1)c1ccc(Cl)cc1Cl", "values": [{"measurement": "AUC(0-t) at 24 h", "setting": "[1]", "value": 4.8, "unit": "µM·h"}]}, {"smiles": "CCNC(=O)c1cc(NS(=O)(=O)c2cc(C)c(Cl)cc2Cl)ccc1Oc1cncc(Cl)c1", "values": [{"measurement": "Drug metabolism", "setting": "Liver microsomes", "value": "Active"}, {"measurement": "half-life", "setting": "[2]", "value": 40, "unit": "min"}, {"measurement": "AUC(0-t) at 24 h", "setting": "[1]", "value": 1.6, "unit": "µM·h"}, {"measurement": "bioavailability", "setting": "[3]", "value": 8, "unit": "%"}]}, {"smiles": "O=S(=O)(Nc1ccc(Oc2cnc3ccccc3c2)c(Cl)c1)c1ccc(Cl)cc1Cl", "values": [{"measurement": "Cmax", "setting": "[4]", "value": 11000, "unit": "nM"}, {"measurement": "AUC(0-t) at 24 h", "setting": "[1]", "value": 105, "unit": "µM·h"}]}, {"smiles": "O=S(=O)(Nc1ccc(Oc2cnc3ccccc3c2)c(F)c1)c1ccc(Cl)cc1Cl", "values": [{"measurement": "Cmax", "setting": "[4]", "value": 4800, "unit": "nM"}, {"measurement": "AUC(0-t) at 24 h", "setting": "[1]", "value": 82, "unit": "µM·h"}]}, {"smiles": "O=S(=O)(Nc1cc(Cl)c(Oc2cnc3ccccc3c2)c(Cl)c1)c1ccc(C(F)(F)F)cc1Cl", "values": [{"measurement": "Cmax", "setting": "[4]", "value": 8500, "unit": "nM"}, {"measurement": "AUC(0-t) at 24 h", "setting": "[1]", "value": 112, "unit": "µM·h"}]}, {"smiles": "CC(=O)c1cc(NS(=O)(=O)c2ccc(Cl)cc2Cl)ccc1Oc1cnc2ccccc2c1", "values": [{"measurement": "Cmax", "setting": "[4]", "value": 920, "unit": "nM"}, {"measurement": "AUC(0-t) at 24 h", "setting": "[1]", "value": 3.4, "unit": "µM·h"}]}, {"smiles": "N#Cc1cc(NS(=O)(=O)c2ccc(Cl)cc2Cl)ccc1Oc1cncc(Cl)c1", "values": [{"measurement": "AUC(0-t) at 24 h", "setting": "[1]", "value": 31, "unit": "µM·h"}]}, {"smiles": "O=S(=O)(Nc1cc(Cl)c(Oc2cnc3ccccc3c2)c(Cl)c1)c1ccc(Cl)cc1Cl", "note": "[INT131]", "values": [{"measurement": "Cmax", "setting": "[5]", "value": 130, "unit": "nM"}, {"measurement": "AUC(0-t) at 24 h", "setting": "[6]", "value": 8.3, "unit": "µM·h"}, {"measurement": "AUC(0-t) at 24 h", "setting": "[7]", "value": 2.6, "unit": "µM·h"}, {"measurement": "AUC(0-t) at 24 h", "setting": "[8]", "value": 1.1, "unit": "µM·h"}, {"measurement": "AUC(0-t) at 24 h", "setting": "[9]", "value": 71, "unit": "µM·h"}, {"measurement": "Cmax", "setting": "[10]", "value": 80, "unit": "nM"}, {"measurement": "AUC(0-t) at 24 h", "setting": "[11]", "value": 5.1, "unit": "µM·h"}, {"measurement": "Cmax", "setting": "[4]", "value": 1100, "unit": "nM"}, {"measurement": "AUC(0-t) at 24 h", "setting": "[1]", "value": 30, "unit": "µM·h"}, {"measurement": "Cmax", "setting": "[12]", "value": 390, "unit": "nM"}, {"measurement": "Cmax", "setting": "[13]", "value": 660, "unit": "nM"}, {"measurement": "Cmax", "setting": "[14]", "value": 6100, "unit": "nM"}, {"measurement": "AUC(0-t) at 24 h", "setting": "[15]", "value": 100, "unit": "µM·h"}, {"measurement": "Cmax", "setting": "[16]", "value": 4300, "unit": "nM"}]}]}
